In ChEMBL document CHEMBL1155146, “Diphenyl furans and aza analogs: effects of structural modification on in vitro activity, DNA binding, and accumulation and distribution in trypanosomes” (Antimicrob Agents Chemother, 2007):

How the values were obtained:
[1] = Binding affinity to poly(dA).poly(dT) assessed as increase in melting temperature
Summary of the method: (§1)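 UV thermal melting in MES buffer (0.01 M MES, 0.1 M NaCl, 0.001 M EDTA, pH 6.2), heated at 0.5°C/min. Oligomer duplex at 1 x 10^-6 M duplex with 1:1 compound:duplex. Poly(dA)·poly(dT) at 5 x 10^-5 M base pairs with 0.6 compound:bp. Tm taken from the first-derivative maximum of absorbance vs temperature. ΔTm = Tm(complex) − Tm(DNA).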

[2] = Binding affinity at d(CGCGAATTCGCG) synthetic oligomer duplex assessed as increase in melting temperature; summary of the method: as §1
[3] = system: Trypanosoma brucei rhodesiense; assay: Antitrypanosomal activity against Trypanosoma brucei rhodesiense STIB900 after 72 hrs; format: functional, organism-based; conditions: STIB900, 72 h
[4] = system: Trypanosoma brucei brucei; assay: Antitrypanosomal activity against Trypanosoma brucei brucei S427 after 72 hrs; format: functional, organism-based; conditions: S427, 72 h
[5] = system: Trypanosoma brucei brucei; assay: Drug level in Trypanosoma brucei brucei S427 at 7.5 uM after 8 hrs; format: ADME, organism-based
Summary of the method: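 About 10^6 trypanosomes incubated with 7.5 µM diamidine for 1 to 8 h. Intracellular concentration measured by HPLC (fluorescence detection at excitation/emission maxima, formate buffer/acetonitrile gradient, reversed-phase column) or LC/MS. Reported as mean ± standard error.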

[6] = system: Trypanosoma brucei brucei; assay: Drug level in Trypanosoma brucei brucei S427 at 7.5 uM after 24 hrs; format: ADME, organism-based

| Compound | ΔTm [1] [°C] | ΔTm [2] [°C] | IC50 [3] [nM] | IC50 [4] [nM] | Drug uptake [5] [mM] | Drug uptake [6] [mM] |
| --- | --- | --- | --- | --- | --- | --- |
| N=C(N)c1ccc(-c2ccc(-c3ccc(C(=N)N)cc3F)o2)c(F)c1 | 15.2 | 8.2 | 8 | 14.8 |  |  |
| N=C(N)c1ccc(-c2ccc(-c3ccc(C(=N)N)cn3)o2)cc1 | 20 | 11.2 |  | 3.4 | 1 | 3 |
| N=C(NC1CCCC1)c1ccc(-c2ccc(-c3ccc(C(=N)NC4CCCC4)cc3)o2)cc1 | 27 | 16 | 60 | 100 | 30 |  |
| N=C(N)c1ccc(-c2ccc(-c3ccc(C(=N)N)nc3)o2)cc1 | 23.3 | 10.4 | 2.1 | 3.3 | 9.3 |  |
| N=C(N)c1ccc(-c2ccc(-c3ccc(C(=N)N)cc3)o2)cc1 [FURAMIDINE] | 26.2 | 8.9 |  | 7 | 4.5 | 12 |
| c1cc(-c2ccc(-c3ccc(C4=NCCCN4)cc3)o2)ccc1C1=NCCCN1 | 27 | 15.1 | 33 | 260 |  |  |
| N=C(N)c1ccc(-c2ccc(-c3ccc(C(=N)N)cn3)o2)nc1 | 16 | 8.4 | 19 | 13 |  |  |
| N=C(N)c1ccc(-c2ccc(-c3ccc(C(=N)N)cc3O)o2)nc1 | 16.4 | 10.4 | 32 | 32 |  |  |
| N=C(NC1CCCCC1)c1ccc(-c2ccc(-c3ccc(C(=N)NC4CCCCC4)cc3)o2)cc1 | 27 | 16.8 | 68 | 121 | 30 |  |
| c1cc(-c2ccc(-c3ccc(C4=NCCN4)cc3)o2)ccc1C1=NCCN1 | 19.3 | 11 | 245 | 251 |  |  |
| Cc1cc(C(=N)N)ccc1-c1ccc(-c2ccc(C(=N)N)cn2)o1 | 16.7 | 10.6 | 9.7 | 10 |  |  |
| N=C(N)c1ccc(Cc2ccc(-c3ccc(C(=N)N)cn3)o2)cc1 | 3.1 | 0.4 | 147 | 314 |  |  |
| N=C(N)c1ccc(-c2coc(-c3ccc(C(=N)N)cc3)c2)cc1 | 17.1 | 10.4 | 1.7 | 2.1 | 30 |  |
